Data reported in ChEMBL document CHEMBL3875221, “New N- and O-arylpiperazinylalkyl pyrimidines and 2-methylquinazolines derivatives as 5-HT7 and 5-HT1A receptor ligands: Synthesis, structure-activity relationships, and molecular modeling studies” (Bioorg Med Chem, 2017).

Tests used:
[1] = molecular target: T1, 5-hydroxytryptamine receptor 7 (Homo sapiens, UniProt P34969); test: Displacement of [3H]-5-HT from recombinant human 5-HT7A receptor expressed in CHOK1 cell membranes after 40 mins by liquid scintillation counting method; design: species or system CHO-K1
T1 sequence (P34969 whole entry): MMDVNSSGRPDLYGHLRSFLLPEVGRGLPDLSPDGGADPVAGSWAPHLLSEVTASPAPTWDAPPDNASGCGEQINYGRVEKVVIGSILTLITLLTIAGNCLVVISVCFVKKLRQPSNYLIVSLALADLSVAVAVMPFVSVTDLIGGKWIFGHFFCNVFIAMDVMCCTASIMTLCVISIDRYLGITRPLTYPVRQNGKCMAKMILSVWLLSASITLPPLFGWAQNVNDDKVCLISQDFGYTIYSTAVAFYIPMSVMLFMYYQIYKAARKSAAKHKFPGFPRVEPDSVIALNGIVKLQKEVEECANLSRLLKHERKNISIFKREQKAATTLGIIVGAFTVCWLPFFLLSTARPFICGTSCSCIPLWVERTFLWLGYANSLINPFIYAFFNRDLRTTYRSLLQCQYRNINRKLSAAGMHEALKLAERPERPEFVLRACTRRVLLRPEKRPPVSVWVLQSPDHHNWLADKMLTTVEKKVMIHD
Outline: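 Membranes (15 µg protein/sample) in 50 mM Tris-HCl pH 7.4 with 4 mM MgCl2, incubated 40 min at 27 °C with [3H]-5-HT (5 nM final). Nonspecific binding with 10 µM serotonin. Stopped by vacuum filtration on PEI-soaked GF/C filters, ice-cold Tris washes.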

[2] = molecular target: T2, 5-hydroxytryptamine receptor 1A (Homo sapiens, UniProt P08908); test: Displacement of [3H]-8-OH-DPAT from recombinant human 5-HT1A receptor expressed in CHOK1 cell membranes after 1 hr by liquid scintillation counting method; design: species or system CHO-K1
T2 sequence (P08908 whole entry): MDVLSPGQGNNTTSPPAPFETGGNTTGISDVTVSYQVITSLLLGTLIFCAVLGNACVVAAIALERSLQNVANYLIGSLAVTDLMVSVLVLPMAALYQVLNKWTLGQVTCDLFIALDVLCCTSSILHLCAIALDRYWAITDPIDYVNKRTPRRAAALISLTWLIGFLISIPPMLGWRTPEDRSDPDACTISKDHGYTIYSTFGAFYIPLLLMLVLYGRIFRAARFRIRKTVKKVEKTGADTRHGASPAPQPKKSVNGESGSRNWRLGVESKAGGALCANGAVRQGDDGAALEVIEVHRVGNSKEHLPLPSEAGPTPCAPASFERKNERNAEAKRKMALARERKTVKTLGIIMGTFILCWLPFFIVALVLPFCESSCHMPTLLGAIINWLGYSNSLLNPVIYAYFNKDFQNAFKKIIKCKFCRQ

[3] = molecular target: T1, 5-hydroxytryptamine receptor 7; test: Antagonist activity at recombinant human 5-HT7 receptor expressed in HEK293 cells assessed as inhibition of 5-CT-induced increase in cAMP level at 10^-6M after 30 mins by TR-FRET assay relative to control; assay type: functional, cell-based
Outline: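 Stably transfected HEK293 cells in stimulation buffer (HBSS, 5 mM HEPES, 0.5 mM IBMX, 0.1% BSA) exposed to 10 nM 5-CT with test ligand for 30 min at room temperature. Lysis with Eu-cAMP/ULight-anti-cAMP, 1 h, then TR-FRET readout of cAMP.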

[4] = molecular target: T3, 5-hydroxytryptamine receptor 1A (Homo sapiens) (UniProt P08908); test: Antagonist activity at recombinant human 5-HT1A receptor expressed in HEK293 cells assessed as inhibition of 8-OH-DPAT-induced decrease in cAMP level at 10^-6M after 30 mins in presence of forskolin by TR-FRET assay relative to control; assay type: functional, cell-based
T3 sequence (whole entry): T2 sequence (P08908 whole entry)
Outline: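 Stable HEK293 cells grown in DMEM with 10% dialysed FBS and G418, resuspended in HBSS/HEPES buffer with 0.5 mM IBMX and 0.1% BSA. Stimulated with 1 µM forskolin plus 1 µM (R)-(+)-8-OH-DPAT alongside test ligand, 30 min at room temperature. cAMP by LANCE Ultra TR-FRET after lysis, 1 h.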

SMILES | Ki [1] | Ki [2] | inhibition [3] | inhibition [4]
Clc1cccc(N2CCN(CCCCCOc3cc(-c4ccccc4)ncn3)CC2)c1 | 44.8 nM | 17.4 nM | – | –
CC1CCN(CC[C@H]2CCCN2S(=O)(=O)c2cccc(O)c2)CC1 | – | – | 97% | –
CCOc1ccccc1N1CCN(CCCCCOc2cc(-c3ccccc3)ncn2)CC1 | 23.5 nM | 6.96 nM | 5.5% | 6%
Cc1nc2ccccc2c(=O)n1CCCCCN1CCN(c2ccc(Cl)cc2)CC1 | 327 nM | 100 nM | – | –
Cc1nc2ccccc2c(=O)n1CCCCCN1CCN(c2ccccc2)CC1 | 53.7 nM | 18.6 nM | – | –
O=c1cc(-c2ccccc2)ncn1CCCCCN1CCN(c2ccccc2)CC1 | 613 nM | 111 nM | – | –
CCOc1ccccc1N1CCN(CCCCCn2cnc(-c3ccccc3)cc2=O)CC1 | 45.1 nM | 25.9 nM | – | –
O=c1cc(-c2ccccc2)ncn1CCCCCN1CCN(c2cccc(Cl)c2)CC1 | 94.7 nM | 17.8 nM | – | –

Second part, the compound after the results:

Ki [1] | Ki [2] | inhibition [3] | inhibition [4] | SMILES
1380 nM | 90.3 nM | – | – | Clc1ccc(N2CCN(CCCCCOc3cc(-c4ccccc4)ncn3)CC2)cc1
143 nM | 33.5 nM | – | – | c1ccc(-c2cc(OCCCCCN3CCN(c4ccccc4)CC3)ncn2)cc1
181 nM | 52.1 nM | – | – | Cc1nc(OCCCCCN2CCN(c3ccc(Cl)cc3)CC2)c2ccccc2n1
276 nM | 24.7 nM | – | – | Cc1nc(OCCCCCN2CCN(c3ccccc3)CC2)c2ccccc2n1
1310 nM | 167 nM | – | – | O=c1cc(-c2ccccc2)ncn1CCCCCN1CCN(c2ccc(Cl)cc2)CC1
35.1 nM | 8.21 nM | – | – | Cc1nc2ccccc2c(=O)n1CCCCCN1CCN(c2cccc(Cl)c2)CC1
8.42 nM | 2.99 nM | 19.5% | 18% | CCOc1ccccc1N1CCN(CCCCCn2c(C)nc3ccccc3c2=O)CC1
1330 nM | 772 nM | – | – | O=c1cc(-c2ccccc2)ncn1CCCCCN1CCN(Cc2ccccc2)CC1
990 nM | 1030 nM | – | – | c1ccc(CN2CCN(CCCCCOc3cc(-c4ccccc4)ncn3)CC2)cc1
